Usually Emax stands for the size of the effect at its maximum, as opposed to the concentration needed. As a reminder, the EC50 is the concentration giving half of the maximal effect.

Holding throughout (format): cell-based
Experiment [1] deals with Cerebral cortex neuron. Briefly: Stimulation of [3H]flunitrazepam binding to GABA type A receptor in mouse primary cortical neurons at 100 uM after 30 mins by liquid scintillation counting analysis relative to allopregnanolone. A digest of the protocol:
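Intact E16 mouse cortical neurons cultured 7–9 days, washed in HEPES pH 7.3, then incubated 30 min at 25 °C with 1.3–2.0 nM [3H]flunitrazepam and 100 μM compound in triplicate. Nonspecific binding was defined with 20 μM diazepam and radioactivity counted by scintillation. Binding increase is given as % of the maximal effect of 60 μM allopregnanolone, mean ± sd, n = 2–4.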

Experiment [2] in a line: Stimulation of [3H]flunitrazepam binding to GABA type A receptor in mouse primary cortical neurons after 30 mins by liquid scintillation counting analysis. To be noted: cerebral cortex neuron. A digest of the protocol: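 Cortical neurons from E16 mouse embryos, cultured 7–9 days with FUdR/uridine against glia, then washed in HEPES buffer pH 7.3. Intact cells were incubated with 1.3–2.0 nM [3H]flunitrazepam and compound (1 nM–300 μM, ≥6 concentrations, triplicate, final DMSO 100 μM) for 30 min at 25 °C. Nonspecific binding used 20 μM diazepam. EC50 came from a sigmoid fit, mean ± sd, n = 2–4.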

The test system of experiment [3] is Cerebral cortex neuron. Briefly: Stimulation of [3H]flunitrazepam binding to GABA type A receptor in primary cortical neurons relative to allopregnanolone.

Bounds are passed on as bounds.

`CC(=O)[C@H]1CC[C@H]2[C@@H]3CC[C@@H]4C[C@H](O)CC[C@]4(C)[C@H]3[C@H](O)C[C@]12C` displayed an Emax in the experiment with Cerebral cortex neuron [1] of 43%. In addition, the EC50 in experiment [2] stood at 71 µM.

Consider `CC(=O)[C@H]1CC[C@H]2[C@@H]3CC[C@@H]4C[C@H](O)CC[C@]4(C)C3=C(C)C[C@]12C`, for which the Emax in the experiment on Cerebral cortex neuron [1] was 97%. In experiment [2], this compound gave an EC50 of 3 µM.

Consider `C=C1C[C@]2(C)[C@@H](C(C)=O)CC[C@H]2[C@@H]2CC[C@H]3C[C@H](O)CC[C@]3(C)[C@@H]12`, for which, in the experiment with Cerebral cortex neuron [1], the Emax was found to be 102%. For the same compound, the midpoint of the response in experiment [2], the EC50, lay at 1.2 µM.

`CC(=O)[C@H]1CC[C@H]2[C@@H]3CC[C@H]4C[C@H](O)CC[C@]4(C)[C@H]3C=C[C@]12C` registered an Emax with Cerebral cortex neuron [1] of 67%. This compound registered an EC50 in experiment [2] of 7.4 µM.

The compound `C#C[C@]1(O)C[C@]2(C)[C@@H](C(C)=O)CC[C@H]2[C@@H]2CC[C@H]3C[C@H](O)CC[C@]3(C)[C@H]21` displayed an Emax with Cerebral cortex neuron [1] of 87%. In experiment [2], this compound returned an EC50 of 32 µM.

Regarding `C#C[C@@]1(O)CC[C@@]2(C)[C@H](CC[C@H]3[C@@H]4CC[C@H](C(C)=O)[C@@]4(C)C[C@@](O)(C#C)[C@@H]32)C1`, in the experiment with Cerebral cortex neuron [1], the Emax is 61%. In experiment [2], it took 75 µM to reach a half-maximal effect (EC50).

For `CC(=O)[C@H]1CC[C@H]2[C@@H]3CC[C@H]4C[C@H](O)CC[C@]4(C)[C@H]3C[C@H](O)[C@]12C`, in the experiment on Cerebral cortex neuron [1], the Emax was 60%. Further, in experiment [2], the EC50 is 46 µM.

In turn, `CC(=O)[C@H]1CC[C@H]2[C@@H]3CC[C@H]4C[C@H](O)CC[C@]4(C)[C@H]3[C@H](O)C[C@]12C` registered an Emax with Cerebral cortex neuron [1] of 28%. For the same compound, the EC50 in experiment [2] is over 300 µM.

`CC(=O)[C@H]1CC[C@H]2[C@@H]3CC[C@H]4C[C@H](O)CC[C@]4(C)[C@H]3C(=O)C[C@]12C` [ALFAXALONE] registered an Emax in the experiment with Cerebral cortex neuron [1] of 92%. The same compound yielded an EC50 in experiment [2] of 4.6 µM.

In turn, `CC(=O)[C@H]1CC[C@H]2[C@@H]3CC[C@H]4C[C@H](O)CC[C@]4(C)[C@H]3[C@H](N)C[C@]12C` had an Emax with Cerebral cortex neuron [1] of 45%. This compound also gave an EC50 in experiment [2] of 154 µM.

In the experiment with Cerebral cortex neuron [1], `CC(=O)N[C@@H]1C[C@H]2[C@@H](CC[C@H]3C[C@H](O)CC[C@@]32C)[C@@H]2CC[C@H](C(C)=O)[C@@]12C` displayed an Emax of 0%. In addition, in experiment [2], the EC50 was over 100 µM.

For the compound `C=C1C[C@]2(C)[C@@H](C(C)=O)CC[C@H]2[C@@H]2CC[C@@H]3C[C@H](O)CC[C@]3(C)[C@@H]12`, the Emax in the experiment with Cerebral cortex neuron [1] came to 28%. Besides, the EC50 in experiment [2] worked out at 37.5 µM.

As to `C#C[C@]1(O)C[C@]2(C)[C@@H](C(C)=O)CC[C@H]2[C@@H]2CC[C@@H]3C[C@H](O)CC[C@]3(C)[C@H]21`, in the experiment on Cerebral cortex neuron [1], the Emax came out at 91%. In experiment [2], this compound registered an EC50 of 14 µM.

`CC(=O)[C@H]1CC[C@H]2[C@@H]3CC[C@@H]4C[C@@](O)(C#Cc5ccccc5)CC[C@]4(C)[C@H]3[C@](O)(C#Cc3ccccc3)C[C@]12C` yielded an Emax with Cerebral cortex neuron [1] of 0%. Further, in experiment [2], the EC50 was over 100 µM.

For the compound `CC(=O)[C@H]1CC[C@H]2[C@@H]3CC[C@H]4C[C@H](O)CC[C@]4(C)[C@H]3[C@@H]3O[C@@H]3[C@]12C`, the Emax in the experiment on Cerebral cortex neuron [1] is 9%. The same compound yielded a concentration giving a half-maximal response (EC50) in experiment [2] of over 300 µM.

On to `CC(=O)[C@H]1CC[C@H]2[C@@H]3CC[C@@H]4C[C@H](O)CC[C@]4(C)[C@H]3[C@](O)(C#Cc3ccccc3)C[C@]12C`, for which the Emax in the experiment with Cerebral cortex neuron [1] was determined as 116%. For the same compound, a half-maximal effect in experiment [2] (EC50) was put at 1.2 µM.

Compound `CC(=O)[C@H]1CC[C@H]2[C@@H]3CC[C@H]4C[C@H](O)CC[C@]4(C)[C@H]3[C@@H](N)C[C@]12C` gave an Emax with Cerebral cortex neuron [1] of 140%. Also, it took 5.9 µM to reach a half-maximal effect in experiment [2] (EC50).

With `CC(=O)[C@H]1CC[C@H]2[C@@H]3CC[C@@H]4C[C@H](O)CC[C@]4(C)[C@H]3C(=O)C[C@]12C` [RENANOLONE], in the experiment on Cerebral cortex neuron [1], the Emax stood at 42%. Besides, the EC50 in experiment [2] was found to be 94 µM.

`CC(=O)[C@H]1CC[C@H]2[C@@H]3CC[C@@H]4C[C@H](O)CC[C@]4(C)[C@H]3[C@@H](C)C[C@]12C` registered an Emax with Cerebral cortex neuron [1] of 71%. It took 14 µM to reach a half-maximal effect in experiment [2] (EC50).

Turning to `CC(=O)[C@H]1CC[C@H]2[C@@H]3CC[C@H]4C[C@H](O)CC[C@]4(C)[C@H]3C[C@@H](N)[C@]12C`, the Emax with Cerebral cortex neuron [1] was determined as 0%. Further, in experiment [2], the EC50 was over 300 µM.

For the compound `CC(=O)[C@H]1CC[C@H]2[C@@H]3CC[C@@H]4C[C@H](O)CC[C@]4(C)[C@H]3[C@@H](O)C[C@]12C`, in the experiment with Cerebral cortex neuron [1], the Emax came to 25%. Moreover, in experiment [2], the EC50 is over 300 µM.

On to `CC(=O)[C@H]1CC[C@H]2[C@@H]3CC[C@H]4C[C@H](N)CC[C@]4(C)[C@H]3CC[C@]12C`, for which the Activity in the experiment on Cerebral cortex neuron [3] amounted to 56%.

In the case of `CC(=O)[C@H]1CC[C@H]2[C@@H]3CC[C@H]4C[C@H](O)CC[C@]4(C)[C@H]3[C@@H](C)C[C@]12C`, the Emax in the experiment on Cerebral cortex neuron [1] stood at 97%. The compound further displayed an EC50 in experiment [2] of 8 µM.

In the experiment with Cerebral cortex neuron [1], `CC(=O)[C@H]1CC[C@H]2[C@@H]3CC[C@H]4C[C@H](O)CC[C@]4(C)[C@H]3[C@@H](O)C[C@]12C` came in with an Emax of 117%. The same compound yielded an EC50 in experiment [2] of 32 µM.

Consider `CC(=O)[C@H]1CC[C@H]2[C@@H]3CC[C@H]4C[C@H](O)CC[C@]4(C)[C@H]3C[C@@H](O)[C@]12C`, for which the Emax in the experiment on Cerebral cortex neuron [1] was found to be 28%. In experiment [2], this compound displayed an EC50 of 173 µM.

The values above are taken from ChEMBL document CHEMBL2321827, “Allopregnanolone and pregnanolone analogues modified in the C ring: synthesis and activity” (J Med Chem, 2013).
